Mdm2 ligase inh: MDM2-luciferase reporter signal enhancers, primary screen, MDM2 E3 ligase inhibitor project, cell-based, luminescence, 1536-well | E3 ubiquitin-protein ligase Mdm2 (Homo sapiens), Q00987 | cell-based MDM2 ubiquitination luciferase reporter, 2 h; 0 = plate control, 100 = twice control, blank-subtracted | signal enhancement, % at 5 µM | 210,000 tested, 0.11% active;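 active means signal enhancement of 30% or more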;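 further: luminescence tracks abundance of the self-degrading MDM2-luciferase fusion protein; higher signal means inhibition of MDM2 E3 ligase activity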
Target sequence (Q00987 whole entry, looked up, the tested form may be a part): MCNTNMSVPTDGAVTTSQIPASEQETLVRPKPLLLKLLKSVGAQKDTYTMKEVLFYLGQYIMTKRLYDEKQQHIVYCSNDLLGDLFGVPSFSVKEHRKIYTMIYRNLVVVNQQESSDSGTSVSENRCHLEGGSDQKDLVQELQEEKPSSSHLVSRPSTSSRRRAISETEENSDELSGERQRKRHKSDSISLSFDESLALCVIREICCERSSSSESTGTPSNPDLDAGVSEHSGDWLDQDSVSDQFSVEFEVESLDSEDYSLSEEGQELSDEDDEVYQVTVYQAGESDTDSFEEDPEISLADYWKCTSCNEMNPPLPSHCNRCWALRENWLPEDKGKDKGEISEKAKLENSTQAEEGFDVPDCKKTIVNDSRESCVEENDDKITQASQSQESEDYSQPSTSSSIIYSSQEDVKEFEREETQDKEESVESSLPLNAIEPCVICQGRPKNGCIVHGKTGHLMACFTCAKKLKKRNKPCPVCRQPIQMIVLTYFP
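Material: stable MDM2–luciferase fusion reporter cells / Quantity: 2000 cells/well / Dosing: single 5 µM compound dose, 0.2% final DMSO / Buffer or medium: DMEM / Schedule: 4 h cell settling then 2 h compound exposure, 37 °C / Detection: luminescence with SteadyLite reagent, 15 min at room temperature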
CHOP inhibitor: inhibitors of CHOP promoter induction, primary screen, cell-based, unfolded protein response, luciferase reporter | inhibition, % at 10 µM | 220,000 tested, 3.8% active | CHO-K1 CHOP-promoter luciferase, tunicamycin-induced, 15-18 h;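 active means compounds that reduced the stress-induced luciferase reporter signal by more than about 70% of percent inhibition, limit read from the data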
Hsp70 act: Hsp70 transcriptional activators, primary screen, cell-based, HeLa, Hsp70 promoter luciferase, luminescence, 10 µM; HeLa Hsp70 promoter luciferase reporter; scaled: vehicle 0, proteasome-inhibitor control 100%; activation, % at 10 µM; 200,000 tested, 0.04% active; AID 1203, 2008;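 active means activation above the mean across all tested compounds plus 3 SD, cutoff set per campaign, cut at about 5.5% in these data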
S1P3 antagonist: S1P3 receptor antagonists, primary screen, cell-based. inhibition, % at 4.98 µM. AID 485, 2006. 170,000 tested, 0.27% active. CHO S1P3 NFAT-BLA reporter, FRET fluorescence, antagonist mode;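 active means inhibition above the plate cutoff, the mean inhibition of test wells on that plate plus 3 SD, cut at about 28% in these data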;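 further: cells challenged with S1P at its EC80 of 0.8 µM; blue over green emission ratio from cleaved BLA substrate after 4 h stimulation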
Numbers stand for hits; – = inactive; · = no result shown; ! = not confirmed by another sample. Only some compounds are listed: those with a hit (about 4% of all), similar ones and a draw of the others.

SMILES | Mdm2 ligase inh | CHOP inhibitor | Hsp70 act | S1P3 antagonist
O=C(Cc1ccc(Cl)cc1Cl)Nc1ccc(OC(F)F)c(Cl)c1 | – | 95 | – | –
COc1cccc(/C=N/NC(=O)Cn2nc(C)c([N+](=O)[O-])c2C)c1O | – | – | – | –
Cc1cccc(Sc2nc(-c3ccccc3)ncc2C(=O)O)c1 | – | – | – | –
O=c1[nH]c2ccc(Br)cc2c(-c2ccccc2)c1N1CCOCC1 | – | 77 | – | –
Cc1ccc(C)c(NC(=O)c2ccccc2NC(=O)C2CCCO2)c1 (configuration not stated) | – | – | – | –
Cc1cc(Br)c(OCc2ccc(C(=O)N/N=C3\CC(=O)CC(C)(C)C3)cc2)c(Br)c1 | · | 90.5 | – | –
Cc1cc(C)n(-c2nnc(C)n2/N=C/c2ccccc2OCc2ccccc2Cl)n1 | – | – | – | –
CN(c1ccc(C(=O)N2CCCCC2)cc1)S(C)(=O)=O | – | 79 | – | –
CC1(C)NC(=O)N(CC(=O)OCC(=O)Nc2cc(S(=O)(=O)N3CCCCC3)ccc2Cl)C1=O | – | 78.9 | – | –
S=C(NCc1ccc(Cl)cc1)Nc1ccc(Cl)cc1Cl | – | – | – | –
O=C(Nc1cccc(C(F)(F)F)c1)c1ccccc1NC(=O)C1CCCCC1 | – | 94 | – | –
COc1cc2c(cc1NC(=O)CSc1nc3ccc(C)cc3[nH]1)oc1ccccc12 | – | 77 | – | –
O=c1c2cc(Br)ccc2nc(-c2ccc([N+](=O)[O-])cc2)n1O | – | – | – | –
COc1ccc(S(=O)(=O)NC(CC(=O)NCCc2ccccc2)c2ccco2)cc1 (configuration not stated) | – | – | – | ·
CC(C)(C)C1CCC2(CC1)CC(=O)c1ccccc1O2 (configuration not stated) | – | 74 | · | ·
CC(C)CCNc1nc2c(c(=O)n(Cc3cccc(F)c3)c(=O)n2C)n1C | – | 71 | – | –
CC(C)N1CCC(N2CCN(Cc3cc4c(cc3Cl)OCO4)CC2CCO)CC1 (configuration not stated) | – | – | – | –
Cc1ccc(C(=O)NCCc2nnc3ccc(SCC(=O)Nc4cc(C)on4)nn23)cc1 | – | – | – | –
Cc1ccc(Nc2nc(CSc3nnc(-c4cccs4)o3)cs2)cc1 | – | 85.8 | – | –
COc1ccc(NCc2nnc(SCC(=O)c3ccc(OC)cc3)n2C)cc1 | – | – | – | –
C/C(=N\NC(=O)COc1ccc(C)cc1C(C)C)c1ccc(-n2ccnc2)cc1 | – | 93 | – | –
O=[N+]([O-])c1ccccc1Nc1c2ccccc2nc2ccccc12 | – | 93 | – | –
Cc1noc(C)c1COc1ccc(C(=O)NCc2ccccn2)cc1 | 68 | – | – | –
O=C(Nc1ncc([N+](=O)[O-])s1)c1cccc([N+](=O)[O-])c1 | · | – | · | –
CCOC(=O)Cn1c(=NC(=O)c2ccc([N+](=O)[O-])s2)sc2ccccc21 | – | 81 | – | –
SMILES | Mdm2 ligase inh | CHOP inhibitor | Hsp70 act | S1P3 antagonist
Cc1ccc2oc(=O)n(CCOc3ccccc3C)c2c1 | – | – | – | –
Cc1cc(-n2c(C)cc(C(=O)CSc3nnc4sc5ccccc5n34)c2C)no1 | – | – | – | –
CCOC(=O)CN(Cc1sccc1C)C(=O)Nc1ccc(OCC)cc1 | – | – | – | –
COc1ccc(S(=O)(=O)N2CCN(C3CCCCCCC3)CC2)cc1 | – | 74.0! | – | –
Cc1cc(C)n(-c2nnc(C)n2/N=C/c2cc(Br)ccc2OCc2ccccc2)n1 | – | 92 | – | –
COC(=O)c1c(C)oc2ccc(OC(=O)c3cccs3)cc12 | – | 86 | – | –
CCOc1ccc(NCc2ccccc2OCc2cccc(F)c2)cc1 | – | – | – | –
Cc1cc(=O)[nH]c(-c2ccccc2OC(F)(F)F)n1 | – | – | · | –
COc1ccc2c(c1)-c1c(sn(-c3ccc(OC)c(OC)c3)c1=S)C(C)(C)N2 | – | 79.5 | – | ·
O=C(CSc1nc2cc3ccccc3cc2[nH]1)Nc1ccc(F)cc1 | – | 81 | – | ·
COc1ccc(CC2S/C(=N/N=C/c3ccccc3O)NC2=O)cc1 (configuration not stated) | – | 70.1 | · | –
Nn1cc(-c2ccccc2)nc1SCC(=O)NCCN1C(=O)CSC1=O | – | – | – | –
CCOC(=O)CN(C(=O)CSc1nnc2c(n1)[nH]c1ccccc12)c1ccccc1 | – | – | – | –
CC(C)C[C@H](NC(=O)c1nc[nH]c1C(=O)N1CCc2ccccc2C1)C(=O)OCc1ccccc1 | – | 92 | · | ·
CCOC(=O)C1=C(N)n2c(s/c(=C/c3ccco3)c2=O)=C(C(=O)OC)C1c1ccco1 (configuration not stated) | – | – | – | 81
CC1=C(C(=O)Nc2ccccc2)C(c2ccc(C)cc2)N=C(Nc2nc3ccccc3o2)N1 (configuration not stated) | – | 88 | – | ·
Clc1cccc(Cl)c1Cn1cnc2c(N3CCCCCC3)ncnc21 | · | 76 | – | –
CCNc1oc(-c2ccc(OC)cc2)nc1S(=O)(=O)c1ccc(Br)cc1 | · | – | – | ·
CCn1cc(C(=O)N2CCn3c(nc4ccccc43)C2)c(=O)c2ccc(C)nc21 | – | – | – | 68
COc1cccc(NC(=O)CSc2nc3ccsc3c(=O)n2-c2ccc(C(=O)O)cc2)c1 | – | – | – | –
O=C(COC(=O)[C@H](Cc1c[nH]c2ccccc12)NC(=O)c1cccs1)NCc1ccccc1 | · | – | – | –
COc1cccc(NC(=O)NCc2c(-c3ccccc3)noc2C)c1 | – | – | · | –
CCc1ccc(OCC(=O)NC(=S)Nc2cccc(CO)c2)c(Br)c1 | – | 83 | – | ·
COc1ccc(CCNS(=O)(=O)c2cccc3nsnc23)cc1OC | – | – | – | –
CCc1nc(N2CCCCC2C(=O)O)c2oc3ccccc3c2n1 (configuration not stated) | – | – | · | –
SMILES | Mdm2 ligase inh | CHOP inhibitor | Hsp70 act | S1P3 antagonist
Cc1c(NC(=O)c2ccc3c(c2)OCO3)cccc1-c1nc2ccccc2o1 | – | – | – | –
COc1ccc(C(=O)/C=C/C(=O)N(Cc2ccc(F)cc2)C(C(=O)NC2CCCCC2)c2ccncc2)c(O)c1 (configuration not stated) | – | – | – | –
CC(C)C(=O)NC(Nc1cc(C(F)(F)F)ccc1Cl)C(Cl)(Cl)Cl (configuration not stated) | – | 72.1 | – | –
CCOC(=O)COc1ccc(C2CC(C)=NN2c2ccccc2)cc1 (configuration not stated) | 32 | – | – | –
O=C(COc1ccc2ccccc2c1Br)NCc1ccccn1 | – | – | – | –
O=C(Cn1c(COc2ccccc2)nc2ccccc21)Nc1cc(Cl)ccc1Cl | – | 82 | – | –
O=C(O)c1ccccc1C(=O)Nc1ccc(Oc2cccc3ccccc23)cc1 | – | 78 | – | –
COc1ccc(-n2cc(-c3ccccc3)c3c(N4CC(C)OC(C)C4)ncnc32)cc1 (configuration not stated) | – | 73 | – | –
CN(CCCNS(=O)(=O)c1cccc2cccnc12)Cc1ccccc1 | – | – | – | ·
COc1ccc(S(=O)(=O)N(CCc2ccccc2)CC(=O)N/N=C/c2ccc3c(c2)OCO3)cc1 | – | – | – | –
O=C(Oc1cccc(Nc2ncnc3ccccc23)c1)c1ccccc1Cl | – | 87 | – | ·

High-throughput results as filed in PubChem BioAssay.
